In ChEMBL document CHEMBL3272253, “Relationship of molecular structure to in vivo scintigraphic distribution patterns of carbon-11 labeled compounds. 3. (11C)Hydantoins” (J Med Chem, 1976):
Values belong to the compound of their own block, whether it stands above or below them.

Assays:
Details in all cases: in vivo; call rule not given here
Nucleic Acid [1] = assay: Ratio of drug level in iv dosed dog pancreas to temporal muscle after 80 mins by gamma-scintillation counting analysis; format: ADME, organism-based, Canis lupus familiaris
Summary of the method: (§1)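 Dogs were dosed iv with 11C-labeled hydantoin. Tissues and fluids were collected at necropsy 73 or 80 min post-dose and counted at fixed geometry in front of a thallium-activated NaI scintillation detector. Values are cpm/g of tissue divided by cpm/g of temporal muscle.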

[2] = Drug excretion in iv dosed dog urine after 1 hr by gamma-scintillation counting analysis; format: ADME, organism-based, Canis lupus familiaris
Nucleic Acid [3] = assay: Ratio of drug level in iv dosed dog washed heart to temporal muscle after 80 mins by gamma-scintillation counting analysis; format: ADME, organism-based, Canis lupus familiaris
Summary of the method: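 Dogs received the [11C]-labeled hydantoin intravenously. At necropsy 80 min post-injection, the heart was washed and collected with temporal muscle. Each sample was placed at a fixed position before a thallium-activated NaI scintillation detector. The ratio is cpm/g tissue over cpm/g temporal muscle.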

Nucleic Acid [4] = assay: Ratio of drug level in iv dosed dog spleen to temporal muscle after 80 mins by gamma-scintillation counting analysis; format: ADME, organism-based, Canis lupus familiaris; summary of the method: as §1
Canis familiaris [5] = assay: Drug level in iv dosed dog after 5 to 30 mins by gamma-scintillation counting analysis; format: ADME, organism-based, Canis lupus familiaris
Summary of the method: (§2)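 Carbon-11-labeled hydantoin, 1–59 mCi of final product, dissolved in 1–1.5% aqueous NaOH and given iv to dogs. Distribution imaged serially for up to 2 hr or more with a scintillation camera fitted with a pinhole collimator (1-cm hyperbolic aperture), with whole-body scintiphotos at about 5 and 30 min. Readout is qualitative to semiquantitative; no coincidence imaging.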

Nucleic Acid [6] = assay: Ratio of drug level in iv dosed dog mesenteric fat to temporal muscle after 80 mins by gamma-scintillation counting analysis; format: ADME, organism-based, Canis lupus familiaris; summary of the method: as §1
Nucleic Acid [7] = assay: Ratio of drug level in iv dosed dog stomach to temporal muscle after 80 mins by gamma-scintillation counting analysis; format: ADME, organism-based, Canis lupus familiaris; summary of the method: as §1
Nucleic Acid [8] = assay: Ratio of drug level in iv dosed dog liver to temporal muscle after 80 mins by gamma-scintillation counting analysis; format: ADME, organism-based, Canis lupus familiaris; summary of the method: as §1
Nucleic Acid [9] = assay: Ratio of drug level in iv dosed dog kidney to temporal muscle after 80 mins by gamma-scintillation counting analysis; format: ADME, organism-based, Canis lupus familiaris; summary of the method: as §1
Nucleic Acid [10] = assay: Ratio of drug level in iv dosed dog brain to temporal muscle after 80 mins by gamma-scintillation counting analysis; format: ADME, organism-based, Canis lupus familiaris; summary of the method: as §1
Nucleic Acid [11] = assay: Ratio of drug level in iv dosed dog bile to temporal muscle after 80 mins by gamma-scintillation counting analysis; format: ADME, organism-based, Canis lupus familiaris; summary of the method: as §1
Nucleic Acid [12] = assay: Ratio of drug level in iv dosed dog lung to temporal muscle after 80 mins by gamma-scintillation counting analysis; format: ADME, organism-based, Canis lupus familiaris; summary of the method: as §1
Nucleic Acid [13] = assay: Ratio of drug level in iv dosed dog blood to temporal muscle after 80 mins by gamma-scintillation counting analysis; format: ADME, organism-based, Canis lupus familiaris; summary of the method: as §1
Liver [14] = assay: Drug level in iv dosed dog liver by gamma-scintillation counting analysis; format: ADME, organism-based, Canis lupus familiaris; summary of the method: as §2
Canis familiaris [15] = assay: Drug level in iv dosed dog by gamma-scintillation counting analysis; format: ADME, organism-based, Canis lupus familiaris; summary of the method: as §2
Brain [16] = assay: Drug level in iv dosed dog brain after 5 to 30 mins by gamma-scintillation counting analysis; format: ADME, organism-based, Canis lupus familiaris; summary of the method: as §2
[17] = Drug excretion in iv dosed dog bile after 5 to 30 mins by gamma-scintillation counting analysis; format: ADME, organism-based, Canis lupus familiaris; summary of the method: as §2
[18] = Drug level in iv dosed dog lung by gamma-scintillation counting analysis; format: ADME, organism-based, Canis lupus familiaris; summary of the method: as §2
[19] = Drug excretion in iv dosed dog urine by gamma-scintillation counting analysis; format: ADME, organism-based, Canis lupus familiaris; summary of the method: as §2
[20] = Drug level in iv dosed dog kidney by gamma-scintillation counting analysis; format: ADME, organism-based, Canis lupus familiaris; summary of the method: as §2
Brain [21] = assay: Drug level in iv dosed dog brain after 40 mins by gamma-scintillation counting analysis; format: ADME, organism-based, Canis lupus familiaris
Summary of the method: (§3)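 Dogs received the 11C-labeled hydantoin iv in 1–1.5% aqueous NaOH. Organs and tissues were taken at necropsy 40 min after dosing and placed at fixed geometrical positions in front of a thallium-activated NaI scintillation detector. Detected scintillation events gave quantitative estimates of tissue activity.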

[22] = Drug level in iv dosed dog pancreas after 40 mins by gamma-scintillation counting analysis; format: ADME, organism-based, Canis lupus familiaris; summary of the method: as §3
Liver [23] = assay: Drug level in iv dosed dog liver after 40 mins by gamma-scintillation counting analysis; format: ADME, organism-based, Canis lupus familiaris; summary of the method: as §3
[24] = Drug level in iv dosed dog heart after 40 mins by gamma-scintillation counting analysis; format: ADME, organism-based, Canis lupus familiaris; summary of the method: as §3
[25] = Drug level in iv dosed dog skeletal muscle after 40 mins by gamma-scintillation counting analysis; format: ADME, organism-based, Canis lupus familiaris, Muscle tissue; summary of the method: as §3
Brain [26] = assay: Drug level in iv dosed dog brain by gamma-scintillation counting analysis; format: ADME, organism-based, Canis lupus familiaris; summary of the method: as §2
[27] = Drug level in iv dosed dog kidney after 40 mins by gamma-scintillation counting analysis; format: ADME, organism-based, Canis lupus familiaris; summary of the method: as §3
[28] = Drug level in iv dosed dog omentum after 40 mins by gamma-scintillation counting analysis; format: ADME, organism-based, Canis lupus familiaris; summary of the method: as §3
[29] = Drug level in iv dosed dog lung after 40 mins by gamma-scintillation counting analysis; format: ADME, organism-based, Canis lupus familiaris; summary of the method: as §3
[30] = Drug level in iv dosed dog cerebrospinal fluid after 40 mins by gamma-scintillation counting analysis; format: ADME, organism-based, Canis lupus familiaris; summary of the method: as §3
[31] = Drug excretion in iv dosed dog bile by gamma-scintillation counting analysis; format: ADME, organism-based, Canis lupus familiaris; summary of the method: as §2
[32] = Drug level in iv dosed dog blood after 40 mins by gamma-scintillation counting analysis; format: ADME, organism-based, Canis lupus familiaris; summary of the method: as §3
[33] = Drug level in iv dosed dog mesenteric fat after 40 mins by gamma-scintillation counting analysis; format: ADME, organism-based, Canis lupus familiaris; summary of the method: as §3
[34] = Drug level in iv dosed dog stomach after 40 mins by gamma-scintillation counting analysis; format: ADME, organism-based, Canis lupus familiaris; summary of the method: as §3
[35] = Drug excretion in iv dosed dog urine after 5 to 30 mins by gamma-scintillation counting analysis; format: ADME, organism-based, Canis lupus familiaris; summary of the method: as §2
[36] = Drug level in iv dosed dog kidney after 5 to 30 mins by gamma-scintillation counting analysis; format: ADME, organism-based, Canis lupus familiaris; summary of the method: as §2
[37] = Drug level in iv dosed dog vein by gamma-scintillation counting analysis; format: ADME, organism-based, Canis lupus familiaris; summary of the method: as §2
Nucleic Acid [38] = assay: Ratio of drug level in iv dosed dog mesenteric fat to temporal muscle after 73 mins by gamma-scintillation counting analysis; format: ADME, organism-based, Canis lupus familiaris; summary of the method: as §1
Nucleic Acid [39] = assay: Ratio of drug level in iv dosed dog stomach to temporal muscle after 73 mins by gamma-scintillation counting analysis; format: ADME, organism-based, Canis lupus familiaris; summary of the method: as §1
Nucleic Acid [40] = assay: Ratio of drug level in iv dosed dog spleen to temporal muscle after 73 mins by gamma-scintillation counting analysis; format: ADME, organism-based, Canis lupus familiaris; summary of the method: as §1
Nucleic Acid [41] = assay: Ratio of drug level in iv dosed dog blood to temporal muscle after 73 mins by gamma-scintillation counting analysis; format: ADME, organism-based, Canis lupus familiaris; summary of the method: as §1
Nucleic Acid [42] = assay: Ratio of drug level in iv dosed dog bile to temporal muscle after 73 mins by gamma-scintillation counting analysis; format: ADME, organism-based, Canis lupus familiaris; summary of the method: as §1
Liver [43] = assay: Drug level in iv dosed dog liver after 5 to 30 mins by gamma-scintillation counting analysis; format: ADME, organism-based, Canis lupus familiaris; summary of the method: as §2
Nucleic Acid [44] = assay: Ratio of drug level in iv dosed dog washed heart to temporal muscle after 73 mins by gamma-scintillation counting analysis; format: ADME, organism-based, Canis lupus familiaris
Summary of the method: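 [11C]-labeled hydantoin, from carrier-free [11C]HCN, given intravenously to dogs. Heart washed and taken at necropsy 73 min after dosing, along with temporal muscle. Tissues were counted at fixed geometry before a thallium-activated NaI scintillation detector. Value is cpm/g washed heart divided by cpm/g temporal muscle.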

Nucleic Acid [45] = assay: Ratio of drug level in iv dosed dog brain to temporal muscle after 73 mins by gamma-scintillation counting analysis; format: ADME, organism-based, Canis lupus familiaris; summary of the method: as §1
Nucleic Acid [46] = assay: Ratio of drug level in iv dosed dog kidney to temporal muscle after 73 mins by gamma-scintillation counting analysis; format: ADME, organism-based, Canis lupus familiaris; summary of the method: as §1
Nucleic Acid [47] = assay: Ratio of drug level in iv dosed dog cerebrospinal fluid to temporal muscle after 73 mins by gamma-scintillation counting analysis; format: ADME, organism-based, Canis lupus familiaris; summary of the method: as §1
Nucleic Acid [48] = assay: Ratio of drug level in iv dosed dog urine to temporal muscle after 73 mins by gamma-scintillation counting analysis; format: ADME, organism-based, Canis lupus familiaris; summary of the method: as §1
[49] = Drug level in iv dosed dog lung after 5 to 30 mins by gamma-scintillation counting analysis; format: ADME, organism-based, Canis lupus familiaris; summary of the method: as §2
Nucleic Acid [50] = assay: Ratio of drug level in iv dosed dog liver to temporal muscle after 73 mins by gamma-scintillation counting analysis; format: ADME, organism-based, Canis lupus familiaris; summary of the method: as §1
Nucleic Acid [51] = assay: Ratio of drug level in iv dosed dog pancreas to temporal muscle after 73 mins by gamma-scintillation counting analysis; format: ADME, organism-based, Canis lupus familiaris; summary of the method: as §1
Nucleic Acid [52] = assay: Ratio of drug level in iv dosed dog lung to temporal muscle after 73 mins by gamma-scintillation counting analysis; format: ADME, organism-based, Canis lupus familiaris; summary of the method: as §1

Compound: O=C1NC(c2ccccc2)[11C](=O)N1 (stereo not drawn)
Ratio (Nucleic Acid [1]): 0.63
Drug excretion [2]: metabolite_detected
Ratio (Nucleic Acid [3]): 0.71
Ratio (Nucleic Acid [4]): 0.81
Drug uptake (Canis familiaris [5]): Active
Ratio (Nucleic Acid [6]): 0.25
Ratio (Nucleic Acid [7]): 0.76
Ratio (Nucleic Acid [8]): 2.25
Ratio (Nucleic Acid [9]): 1.91
Ratio (Nucleic Acid [10]): 0.73
Ratio (Nucleic Acid [11]): 0.83
Ratio (Nucleic Acid [12]): 1.05
Ratio (Nucleic Acid [13]): 0.93

Compound: CCCC1(CCC)NC(=O)N[11C]1=O
Drug uptake (Liver [14]): Active
Drug uptake (Canis familiaris [15]): Active
Drug uptake (Brain [16]): Not Active
Drug excretion [17]: metabolite_notdetected
Drug uptake [18]: Active
Drug excretion [19]: metabolite_detected
Drug uptake [20]: Active

Compound: O=C1N[11C](=O)C2(CCCCC2)N1
Drug uptake (Liver [14]): Active
Drug uptake (Canis familiaris [15]): Active
Drug uptake [18]: Active
Drug excretion [19]: metabolite_detected
Drug uptake [20]: Active
Drug uptake [37]: Active

Compound: CC(C)CC1(CC(C)C)NC(=O)N[11C]1=O
Drug uptake (Liver [14]): Active
Drug uptake (Canis familiaris [15]): Active
Drug uptake (Brain [16]): Not Active
Drug excretion [17]: metabolite_notdetected
Drug uptake [18]: Active
Drug excretion [19]: metabolite_detected
Drug uptake [20]: Active

More lines, now with the values ahead:

Drug uptake (Brain [21]): Active
Drug uptake [22]: Active
Drug uptake (Liver [23]): Active
Drug uptake [24]: Active
Drug uptake [25]: Active
Drug uptake (Brain [26]): Active
Drug uptake [27]: Active
Drug uptake [28]: Active
Drug excretion [19]: metabolite_detected
Drug uptake [29]: Active
Drug uptake [20]: Active
Drug uptake [30]: Active
Drug excretion [31]: metabolite_detected
Drug uptake [32]: Active
Drug uptake [33]: Active
Drug uptake [34]: Active
Compound: O=C1N[11C](=O)C(c2ccccc2)(c2ccccc2)N1

Drug excretion [35]: metabolite_detected
Drug uptake [36]: Active
Drug uptake (Canis familiaris [5]): Active
Compound: O=C(O)CCC1(c2ccccc2)NC(=O)N[11C]1=O (stereo not drawn)

Ratio (Nucleic Acid [38]): 0.75
Ratio (Nucleic Acid [39]): 0.92
Ratio (Nucleic Acid [40]): 1.25
Drug uptake (Canis familiaris [5]): Active
Ratio (Nucleic Acid [41]): 1
Ratio (Nucleic Acid [42]): 1.58
Drug uptake (Liver [43]): Active
Ratio (Nucleic Acid [44]): 1
Ratio (Nucleic Acid [45]): 1.25
Ratio (Nucleic Acid [46]): 1.25
Ratio (Nucleic Acid [47]): 2.67
Ratio (Nucleic Acid [48]): 0.67
Drug uptake [49]: Active
Ratio (Nucleic Acid [50]): 1.33
Ratio (Nucleic Acid [51]): 1.67
Ratio (Nucleic Acid [52]): 0.75
Compound: CCC1(c2ccccc2)NC(=O)N[11C]1=O (stereo not drawn)

Drug uptake (Brain [26]): Active
Drug excretion [19]: metabolite_detected
Drug uptake [20]: Active
Drug excretion [31]: metabolite_detected
Compound: O=C1N[11C](=O)C(c2ccc(Cl)cc2)(c2ccc(Cl)cc2)N1

Drug uptake (Canis familiaris [5]): Active
Compound: CC1(c2ccccc2)NC(=O)N[11C]1=O (stereo not drawn)
